Source: ChEMBL document CHEMBL3352378, “Novel carbazole inhibits phospho-STAT3 through induction of protein-tyrosine phosphatase PTPN6” (J Med Chem, 2014)
Active and inactive are the calls of the source.

Assays:
[1] = test system: SUM149PT; assay: Induction of PTPN6 mRNA expression in human SUM149PT cells after 24 hrs by RT-PCR analysis; assay type: functional, cell-based
How it was run: (§1)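 HS578T and SUM149PT cells given increasing concentrations for 24 h. PTPN6 mRNA measured by RT-PCR, with GAPDH as loading control.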

[2] = test system: MDA-MB-468; assay: Cytotoxicity against human MDA-MB-468 cells after 72 hrs by MTT assay; assay type: functional, cell-based
How it was run: (§2)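 Cells exposed to increasing concentrations for about 72 h, and viability read by MTT. EC50 fitted with CompuSyn. Two independent experiments, each in triplicate, mean ± SEM. Compound stocks 10 mM in DMSO.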

[3] = test system: Hs-578T; assay: Induction of PTPN6 mRNA expression in human Hs578T cells after 24 hrs by RT-PCR analysis; assay type: functional, cell-based; how it was run: as §1
[4] = test system: MDA-MB-453; assay: Cytotoxicity against human MDA-MB-453 cells after 72 hrs by MTT assay; assay type: functional, cell-based; how it was run: as §2
[5] = test system: Mus musculus; assay: Toxicity in athymic Balb/c nude mouse xenografted with human SUM149 cells assessed as decreased activity at 10 to 30 mg/kg, ip administered every other day for 5 days; assay type: organism-based; parameters: dose 10-30 mg/kg, route intraperitoneal; settings: in vivo, 120 h
How it was run: (§3)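 SUM149 cells (3×10^6) implanted subcutaneously in the right auxiliary region of male and female athymic nude mice (18–22 g). Groups of five, randomized; dosed ip every other day at 10 or 30 mg/kg from 1 mg/mL Cremophore 10%/PEG400 3%/PBS vehicle, vehicle control. Tumor volume by caliper (L×w×w/2); body weight, appetite, activity and lethargy monitored.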

[6] = Drug uptake in human MDA-MB-231 cell nucleus at 10 uM after 1 hr by two-photon confocal microscopy; assay type: ADME, cell-based; settings: mda-mb-231, 1 h
How it was run: (§4)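 MDA-MB-231 cells grown overnight on fibronectin/[…]-coated slides, then given 10 μM compound or DMSO for 1 h. Cells washed with PBS and fixed in 4% formaldehyde. Two-photon excitation at 725 nm, emission collected through a 500–550 nm filter.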

[7] = test system: Mus musculus; assay: Toxicity in athymic Balb/c nude mouse xenografted with human SUM149 cells assessed as change in body weight at 10 to 30 mg/kg, ip administered every other day for 5 days; assay type: organism-based; parameters: dose 10-30 mg/kg, route intraperitoneal; settings: in vivo, 120 h; how it was run: as §3
[8] = biological target: Signal transducer and activator of transcription 3 (Homo sapiens) (UniProt P40763); assay: Inhibition of STAT3 in human SUM149PT cells assessed as reduction of STAT3 phosphorylation at Y705 after 24 hrs by Western blotting analysis; assay type: cell-based
Signal transducer and activator of transcription 3 (Homo sapiens), sequence (P40763 whole entry): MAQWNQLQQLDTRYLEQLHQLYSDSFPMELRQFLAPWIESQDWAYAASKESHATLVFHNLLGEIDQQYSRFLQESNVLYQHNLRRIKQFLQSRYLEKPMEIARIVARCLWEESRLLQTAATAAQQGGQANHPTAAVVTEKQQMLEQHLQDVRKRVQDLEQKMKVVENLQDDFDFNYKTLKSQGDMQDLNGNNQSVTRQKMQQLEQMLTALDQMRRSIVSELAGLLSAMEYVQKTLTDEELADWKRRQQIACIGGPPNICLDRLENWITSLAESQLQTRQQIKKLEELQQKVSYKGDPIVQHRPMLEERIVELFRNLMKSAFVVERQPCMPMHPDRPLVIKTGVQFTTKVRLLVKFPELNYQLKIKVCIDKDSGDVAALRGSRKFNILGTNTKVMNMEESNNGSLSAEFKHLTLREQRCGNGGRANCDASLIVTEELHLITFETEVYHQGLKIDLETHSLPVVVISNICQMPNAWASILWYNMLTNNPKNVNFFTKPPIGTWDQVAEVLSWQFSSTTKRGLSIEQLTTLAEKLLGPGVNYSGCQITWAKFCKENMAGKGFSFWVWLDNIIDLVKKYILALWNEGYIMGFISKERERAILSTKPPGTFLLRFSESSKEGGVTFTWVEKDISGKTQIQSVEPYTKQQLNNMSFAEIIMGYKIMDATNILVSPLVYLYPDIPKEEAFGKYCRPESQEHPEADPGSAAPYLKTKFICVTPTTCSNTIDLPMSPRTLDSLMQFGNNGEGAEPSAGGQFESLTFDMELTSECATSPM
How it was run: (§5)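 HS578T and SUM149PT cells given increasing concentrations for 24 h. Lysates immunoblotted with the indicated antibodies, β-actin as loading control.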

[9] = biological target: Signal transducer and activator of transcription 3 (Homo sapiens) (UniProt P40763); assay: Inhibition of STAT3C-mediated transcription in human Hs578T cells at 1 uM after 24 hrs by luciferase reporter gene assay; assay type: cell-based; settings: Hs-578T
How it was run: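 HS578T cells co-transfected with a constitutively active STAT3 (STAT3C) expression vector and the APRE-Luc reporter. Treated at 1 μM for 24 h, with JAK2 inhibitor AZD1480 for comparison. Luciferase measured; mean ± SD of triplicates.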

[10] = biological target: Signal transducer and activator of transcription 3 (Homo sapiens) (UniProt P40763); assay: Inhibition of STAT3 in human Hs578T cells assessed as reduction of IL-6 induced transactivation incubated for 1 hr prior to IL-6 challenge measured after 2 hrs by luciferase reporter gene assay; assay type: cell-based; settings: Hs-578T
How it was run: (§6)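 Cells transfected with the APRE-Luc STAT3-responsive reporter. Pretreated 1 h with increasing concentrations, then given 5 ng/mL IL-6: 2 h for HS578T, 16 h for MCF7. Luciferase read afterwards; relative activity as mean ± SD of triplicates.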

[11] = biological target: Signal transducer and activator of transcription 3 (Homo sapiens) (UniProt P40763); assay: Inhibition of STAT3 in human MCF7 cells assessed as reduction of IL-6 induced transactivation incubated for 1 hr prior to IL-6 challenge measured after 16 hrs by luciferase reporter gene assay; assay type: cell-based; how it was run: as §6
[12] = test system: Mus musculus; assay: Toxicity in athymic Balb/c nude mouse xenografted with human SUM149 cells assessed as loss of appetite at 10 to 30 mg/kg, ip administered every other day for 5 days; assay type: organism-based; parameters: dose 10-30 mg/kg, route intraperitoneal; settings: in vivo, 120 h; how it was run: as §3
[13] = biological target: Tyrosine-protein phosphatase non-receptor type 6 (Homo sapiens) (UniProt P29350); assay: Induction of PTPN6 in human SUM149PT cells assessed as inhibition of STAT3 phosphorylation at 3 uM after 16 hrs by Western blotting analysis in presence of pervanadate; assay type: cell-based
Tyrosine-protein phosphatase non-receptor type 6 (Homo sapiens), sequence (P29350 whole entry): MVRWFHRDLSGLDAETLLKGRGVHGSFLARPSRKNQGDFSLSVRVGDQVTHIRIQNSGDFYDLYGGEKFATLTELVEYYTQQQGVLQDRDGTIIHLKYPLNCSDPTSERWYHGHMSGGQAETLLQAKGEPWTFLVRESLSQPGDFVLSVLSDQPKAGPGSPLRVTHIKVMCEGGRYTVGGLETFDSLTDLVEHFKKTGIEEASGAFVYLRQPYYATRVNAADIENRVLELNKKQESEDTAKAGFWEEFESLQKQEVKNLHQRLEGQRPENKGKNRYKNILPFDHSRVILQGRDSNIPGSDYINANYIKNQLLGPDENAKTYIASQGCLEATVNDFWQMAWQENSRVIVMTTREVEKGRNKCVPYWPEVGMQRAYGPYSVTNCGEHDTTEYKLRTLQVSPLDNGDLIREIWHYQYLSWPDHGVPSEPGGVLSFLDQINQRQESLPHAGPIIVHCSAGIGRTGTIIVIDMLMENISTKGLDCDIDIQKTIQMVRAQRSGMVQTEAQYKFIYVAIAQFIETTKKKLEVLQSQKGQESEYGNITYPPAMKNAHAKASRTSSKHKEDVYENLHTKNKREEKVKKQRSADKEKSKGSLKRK
How it was run: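 HS578T and SUM149PT cells treated for 16 h without or with increasing pervanadate as a phosphatase inhibitor; JAK1/2 inhibitor CP690550 run in parallel. Lysates immunoblotted for phospho-STAT3 (Y705), with β-actin as loading control.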

[14] = test system: SUM149PT; assay: Antitumor activity against human SUM149 cells xenografted in athymic Balb/c nude mouse assessed as reduction in pSTAT3 level at 30 mg/kg, ip administered every other day for 5 days measured on day 5 by Western blotting analysis; assay type: functional, organism-based; parameters: dose 30 mg/kg
How it was run: (§7)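 SUM149 subcutaneous xenografts in nude mice (n = 5), dosed ip every other day in Cremophore/PEG400/PBS vehicle. Tumors taken on day 5 were immunoblotted for PTPN6, STAT3 and pSTAT3, with GAPDH as control. PTPN6 quantified by densitometry with a one-tailed t test.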

[15] = biological target: Signal transducer and activator of transcription 3 (Homo sapiens) (UniProt P40763); assay: Inhibition of STAT3 in human Hs578T cells assessed as reduction of STAT3 phosphorylation at Y705 after 24 hrs by Western blotting analysis; assay type: cell-based; settings: Hs-578T; how it was run: as §5
[16] = biological target: Signal transducer and activator of transcription 3 (Homo sapiens) (UniProt P40763); assay: Inhibition of STAT3 in human SUM149PT cells assessed as reduction of cyclin D1 mRNA expression at 0.3 to 1 uM after 24 hrs by RT-PCR analysis; assay type: cell-based
How it was run: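 HS578T and SUM149PT cells treated for 24 h with increasing concentrations. Transcripts measured by RT-PCR, normalized to GAPDH as loading control.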

[17] = Antitumor activity against human SUM149 cells xenografted in athymic Balb/c nude mouse assessed as PTPN6 upregulation at 30 mg/kg, ip administered every other day for 5 days measured on day 5 by Western blotting analysis; assay type: functional, organism-based; parameters: dose 30 mg/kg; settings: SUM149PT; how it was run: as §7
[18] = test system: MDA-MB-436; assay: Cytotoxicity against human MDA-MB-436 cells after 72 hrs by MTT assay; assay type: functional, cell-based; how it was run: as §2
[19] = biological target: Signal transducer and activator of transcription 3 (Homo sapiens) (UniProt P40763); assay: Inhibition of STAT3 in human Hs578T cells assessed as reduction of IL-6 induced STAT3 phosphorylation at Y705 incubated for 2 hrs prior to IL-6 challenge measured after 30 mins by Western blotting analysis; assay type: cell-based; settings: Hs-578T
How it was run: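 Cells pretreated with compound for 2 h, then stimulated with IL-6 at 5 ng/mL for 30 min. Lysates immunoblotted for phospho-STAT3 (Y705), with β-actin as loading control.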

[20] = test system: MDA-MB-231; assay: Cytotoxicity against human MDA-MB-231 cells after 72 hrs by MTT assay; assay type: functional, cell-based; how it was run: as §2
[21] = test system: SUM149PT; assay: Cytotoxicity against human SUM149PT cells after 72 hrs by MTT assay; assay type: functional, cell-based; how it was run: as §2
[22] = Drug uptake in human MDA-MB-231 cell cytoplasm at 10 uM after 1 hr by two-photon confocal microscopy; assay type: ADME, cell-based; settings: mda-mb-231, 1 h; how it was run: as §4

Cc1c(OS(=O)(=O)c2cccc3c(N(C)C)cccc23)ccc2c1[nH]c1cc(O)ccc12
inactive: inhibition [13]
Active: Drug uptake [22]
Non-toxic: Activity [5] | Activity [7] | Activity [12]
active: Activity [1] Dose-dependent effect | Activity [2] | Activity [3] Dose-dependent effect | Activity [4] | inhibition [8] Dose-dependent effect | inhibition [9] | inhibition [10] Dose-dependent effect | inhibition [11] | Activity [14] | inhibition [15] Dose-dependent effect | inhibition [16] | Activity [17] | Activity [18] | inhibition [19] Dose-dependent effect | Activity [20] | Activity [21]
Not Active: Drug uptake [6]
